The values that follow come from article PMC4021451 (Journal of medicinal chemistry, 2012).

For data set [1], the system named is P31/cis cells (cisplatin-resistant subline). Briefly: EZ4U viability assay in resistance models, P31/cis. In kind it is cell-based. To be noted: read-out: IC50 P31/cis, 96 h exposure. The method in brief: (§1)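 Cells were seeded at 2 × 10^3 per well and allowed to recover for 24 h. Test compound was then added in growth medium and exposed for 96 h. Viable cell proportion was read with the EZ4U kit. Media, all with 10% FBS: SW1573 and 2R120 in DMEM, A2780 and A2780/cis in RPMI 1640, P31 in MEM. Cells were grown at 37 °C in 5% CO2.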

The test system of data set [2] is SW1573 cells (chemosensitive parental non-small-cell lung cancer line). Briefly: EZ4U viability assay in resistance models, SW1573. The class given is cell-based, human. To be noted: read-out: IC50 SW1573, 96 h exposure. The procedure, abridged:
as §1

For another data set, the system named is P31 (mesothelioma) cells. Put plainly: EZ4U viability assay in resistance models, P31. In kind it is cell-based. To be noted: read-out: IC50 P31, 96 h exposure. The method in brief: as §1
The subject of data set [3] is ABCC1-overexpressing 2R120 cells. Put plainly: EZ4U viability assay in resistance models, 2R120. To be noted: read-out: IC50 2R120, 96 h exposure. In kind it is cell-based, human. The method in brief:
as §1

The test system of data set [4] is CH1 (ovarian carcinoma) cells. Put plainly: MTT cytotoxicity assay, CH1 cells. In kind it is cell-based, human. To be noted: read-out: IC50 CH1, 96 h exposure, mean ± SD. The procedure, abridged:
(§2)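 Cells were seeded in MEM at 1.5 × 10^3 (CH1), 4.0 × 10^3 (A549) or 2.5 × 10^3 (SW480) per well, given 24 h to resume exponential growth, then exposed to serial dilutions for 96 h. Medium was replaced with RPMI 1640 plus MTT in PBS (5 mg/mL solution) for 4 h, then DMSO. OD was read at 550 nm. At least three independent experiments were run, with triplicates per concentration.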

For data set [5], the system named is A2780/cis cells (cisplatin-selected subline). Briefly: EZ4U viability assay in resistance models, A2780/cis. The class given is cell-based. To be noted: for IC50: read-out: IC50 A2780/cis, EZ4U assay, 96 h exposure. The procedure, abridged: as §1
Data set [6] relates to SW480 (colon adenocarcinoma) cells. Put plainly: MTT cytotoxicity assay, SW480 cells. To be noted: read-out: IC50 SW480, 96 h exposure, mean ± SD. In kind it is cell-based, human. The procedure, abridged: as §2
In general terms: Tetrazolium assays rely on reduction of a dye to a coloured formazan, in cell work by metabolically active cells.

Data set [7] deals with A549 (non-small-cell lung carcinoma) cells. Put plainly: MTT cytotoxicity assay, A549 cells. The class given is cell-based, human. To be noted: read-out: IC50 A549, 96 h exposure, mean ± SD. The method in brief: as §2
A short description of data set [8]: Reversed-phase HPLC lipophilicity. In kind it is physicochemical. To be noted: RP-HPLC, C18, methanol/15 mM aqueous formic acid, extrapolated to 100% H2O, 25 °C. The method in brief:
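Isocratic runs on a silica-based C18 column (4.6 mm × 250 mm), with methanol/15 mM aqueous formic acid from 5:95 to 50:50 depending on compound polarity. Flow 1.00 mL/min, UV 210 nm. […] Each compound ran at least twice in at least three mobile-phase compositions. log kw came from linear extrapolation of log k' versus methanol fraction.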

A further data set concerns A2780 cells. Put plainly: Total Pt uptake levels by ICP-MS. The class given is cell-based. To be noted: 2 h drug exposure. The procedure, abridged:
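A2780 cells (4 × 10^5 per well) settled for 24 h, then were exposed to test compound for 2 h at 37 °C. After two ice-cold PBS washes, cells were lysed in tetramethylammonium hydroxide and diluted in 0.6 N HNO3. Pt was measured by ICP-MS against matrix-matched standards with 1 ppb indium internal standard and corrected for a cell-free blank well. Values are relative mean and SD from at least two independent experiments.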

In data set [9] the test system is A2780 (ovarian carcinoma) cells. Put plainly: EZ4U viability assay in resistance models, A2780. To be noted: read-out: IC50 A2780, 96 h exposure. In kind it is cell-based. The procedure, abridged: as §1

Turning to `N.N.[Cl][Pt][Cl]` [cisplatin], the IC50 was greater than 20 µM in data set [1]; 6.5 ± 0.1 µM in data set [2]; 4 ± 0.3 µM with P31 (mesothelioma) cells; greater than 20 µM in data set [3]; 0.16 ± 0.03 µM in [4]; 3.7 ± 0.3 µM in data set [5]. For the same compound, the IC50 in data set [6] is 3.5 ± 0.3 µM.

With “(OC-6-54)-Dichlorido(N,N-dimethylethane-1,2-diamine)-hydroxidomethoxidoplatinum(IV) [1b]”, the IC50 stood at 73 ± 3 µM in data set [7], 2.5 ± 0.2 µM in data set [4] and 40 ± 14 µM in [6]. For the same compound, in data set [8], the log kw was 0.09 ± 0.01.

Regarding `CC(=O)[O-].CC(=O)[O-].N.NC1CCCCC1.[Cl-].[Cl-].[Pt+4]` [satraplatin, (OC-6-43)-diacetatoamminedichlorido(cyclohexylamine)platinum(IV)], in the data set with A2780 cells, the “Cellular drug uptake (total Pt levels)” value is “enhanced drug uptake”. Further, the values for the IC50 in data set [9] and in [5] were 0.5 ± 0.3 µM and 5.7 ± 0.2 µM, respectively. The “-fold resistance A2780/cis” value in [5] (A2780/cis versus A2780) was 11.4 fold. The log kw in data set [8] is 1.79 ± 0.01.
